The source of these data is PMC10505864 (Asian Pacific Journal of Cancer Prevention : APJCP, 2023).

Data set [1] is described as follows: Pharmacokinetic study of CBZ in rat plasma. Format: in vivo, rat (Sprague Dawley). The essentials:
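Male and female Sprague Dawley rats (~200 g), seven per group, fasted 24 h. Given 10 mg/kg by oral gavage, alone or after 30 mg/kg extract by gavage (three days before, repeated 30 min pre-dose). Orbital blood collected into EDTA from 0–24 h. Plasma precipitated with acetonitrile containing metronidazole benzoate internal standard, then C18 HPLC-UV at 285 nm. Calibration 75–5,000 ng/mL; samples run in duplicate.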

Data set [2] deals with MCF-7 (human breast cancer cells). The data set can be described thus: MTT cell viability assay on MCF-7 cells. As to conditions: for IC50 / inhibition at 30 µg/mL / inhibition at 60 µg/mL / inhibition at 130 µg/mL / inhibition at 250 µg/mL / inhibition at 500 µg/mL / inhibition at 1000 µg/mL: Homo sapiens, MCF7, 48 h; for IC50: read-out: IC50 µg/mL on MCF-7; for inhibition at 30 µg/mL / inhibition at 60 µg/mL / inhibition at 130 µg/mL / inhibition at 250 µg/mL / inhibition at 500 µg/mL / inhibition at 1000 µg/mL: read-out: Inhibition (%) of MCF-7 Cells. Format: cell-based. The essentials:
(§1)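 PC3 cells grown in RPMI-1640 and MCF-7 cells in DMEM, each with 10% heat-inactivated FBS, penicillin/streptomycin, L-glutamine and amphotericin B. Seeded at 2 × 10^4 cells/well and grown to ~70% confluence (37°C, 5% CO2). Test compounds given as eight serial dilutions, starting at 1 mg/mL for drugs and 2.5 mg/mL for extract, for 48 h. MTT (5 mg/mL solution) added for 4 h at 25°C; A570 read.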
(In general: Formazan colour is commonly taken as a measure of viable cells.)

The subject of data set [3] is PC3 (human prostate cancer cells). The data set can be described thus: MTT cell viability assay on PC3 cells. The data set is classed as cell-based. As to conditions: for IC50 / inhibition at 30 µg/mL / inhibition at 60 µg/mL / inhibition at 130 µg/mL / inhibition at 250 µg/mL / inhibition at 500 µg/mL / inhibition at 1000 µg/mL: Homo sapiens, PC-3, 48 h; for IC50: read-out: IC50 µg/mL on PC3; for inhibition at 30 µg/mL / inhibition at 60 µg/mL / inhibition at 130 µg/mL / inhibition at 250 µg/mL / inhibition at 500 µg/mL / inhibition at 1000 µg/mL: read-out: Inhibition (%) of PC3 Cells; for cytotoxicity activity (in words): PC3. In outline: as §1

For data set [4] the following is noted: rat plasma, ref Salemaldajeh et al., 2015, cited from earlier work.
For data set [5] the following is noted: after oral administration; ref Salemaldajeh et al., 2015; Emad et al., 2018; cited from earlier work.
The conditions of data set [6]: ref Salemaldajeh et al., 2015; Emad et al., 2018; cited from earlier work.
Setting [7] is: both, Sprague Dawley, rat, plasma, po, 10 mg/kg.
Where [8] appears, read: rat plasma, CBZ 10 mg/kg oral gavage, alone, listed as CBZ alone.

In brackets after ≈: the same amount, converted by molar mass. Like-named read-outs stand apart in the source and are kept apart here.

Turning to `NC(=O)N1c2ccccc2C=Cc2ccccc21` [CBZ, carbamazepine], the concentration at 24 h in data set [1] (both, Sprague Dawley, rat, plasma, oral, 10 mg/kg) was determined as 65.2 ng/mL. Besides, in data set [1] (setting [7]), the Cmax is 4630 ng/mL, the time to peak (Tmax) was 3.5 h and the k el is 5e-05 s⁻¹. Besides, in data set [1] (setting [8]), the “AUC (0–24 h)” value is 49225 ng·h/mL and the Half-life is given as 3.78 h. In data set [2], the IC50 turned out to be 250 ± 44 µg/mL (≈ 1060 µM), the inhibition at 30 µg/mL was determined as 11.9%, the inhibition at 60 µg/mL came to 19.7% and the inhibition at 130 µg/mL turned out to be 30.1%. Also, in data set [2], the inhibition at 250 µg/mL is 53.2%, the inhibition at 500 µg/mL amounted to 69.3% and the inhibition at 1000 µg/mL was 83.3%. Also, in data set [3], the IC50 stood at 130 ± 27 µg/mL (≈ 550 µM), the inhibition at 30 µg/mL was 29.7%, the inhibition at 60 µg/mL turned out to be 31.4% and the inhibition at 130 µg/mL came out at 53%. Also, in data set [3], the inhibition at 250 µg/mL is 87.5%, the inhibition at 500 µg/mL was 95.1% and the inhibition at 1000 µg/mL was found to be 93.4%. Also, in data set [3] (MTT, 48 h), the “cytotoxicity activity (in words)” value is recorded as “robust”. Moreover, the Cmax in data set [4] (CBZ alone) is listed as 4,130 ng/mL. Further, the Cmax in data set [4] (CBZ combined with graviola juice) is 2,886 ng/mL. For the same compound, in data set [5], the “binds to plasma proteins” value is listed as “approximately 75%”. Further, the “drug excreted unchanged without metabolism” value in data set [6] is “about 5%”.
For `N.N.[Cl][Pt][Cl]` [Cisplatin], the “IC50 µg/mL on MCF-7” value in data set [2] (MTT, 48 h, mean ± SD) worked out at 14.6 ± 2.4 µg/mL. The “IC50 µg/mL on PC3” value in data set [3] (MTT, 48 h, mean ± SD) is given as 8.6 ± 1.5 µg/mL.
In the case of `COc1cccc2c1C(=O)c1c(O)c3c(c(O)c1C2=O)C[C@@](O)(C(=O)CO)C[C@@H]3O[C@H]1C[C@H](N)[C@H](O)[C@H](C)O1` [Doxorubicin], the IC50 in data set [2] is 0.64 ± 0.04 µg/mL (≈ 1.18 µM); in data set [3], 0.62 ± 0.06 µg/mL (≈ 1.14 µM).
Consider `CCCC(CCC)C(=O)O` [VPA, valproic acid], for which, in data set [2], the IC50 is greater than 1000 µg/mL, the inhibition at 30 µg/mL came out at 10.6%, the inhibition at 60 µg/mL was found to be 8.5% and the inhibition at 130 µg/mL was found to be 13.4%. Further, in data set [2], the inhibition at 250 µg/mL turned out to be 15.7%, the inhibition at 500 µg/mL amounted to 14.7% and the inhibition at 1000 µg/mL was found to be 24.9%. Further, the “cytotoxicity activity (in words)” value in data set [2] (MCF-7, MTT, 48 h) is “weak”. Further, in data set [3], the IC50 is greater than 1000 µg/mL, the inhibition at 30 µg/mL was 19.8%, the inhibition at 60 µg/mL was 10.7% and the inhibition at 130 µg/mL stood at 2.62%. In addition, in data set [3], the inhibition at 250 µg/mL came to 0.74%, the inhibition at 500 µg/mL amounted to 0.24% and the inhibition at 1000 µg/mL was found to be 26.7%. For the same compound, in data set [3] (MTT, 48 h), the “cytotoxicity activity (in words)” value is given as “weak”.

The term Cmax denotes the maximum level reached in the sampled fluid or tissue. As a reminder, the Tmax is the time from dosing to the highest level. For orientation: inhibition means the percentage by which the read-out fell short of the control.
